We go through one compound from ChEMBL document CHEMBL1649392, “Synthesis of substituted 3-amino-N-phenyl-1H-indazole-1-carboxamides endowed with antiproliferative activity” (Eur J Med Chem, 2011).

The data set is described as follows: Cytotoxicity in HFF cells after 72 hrs by trypan blue exclusion assay. It is filed as cell-based. As to conditions: human. The essentials:
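Human normal fibroblasts, 2 × 10⁵ per well, seeded in RPMI 1640 with 10% fetal calf serum plus penicillin and streptomycin at 37 °C under CO₂. Compound added after 24 h. Living cells counted at 72 h by trypan blue exclusion, expressed as percent of control proliferation; GI50 derived.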

Take `CCCCOc1ccc(NC(=O)n2nc(N)c3cc(N)ccc32)cc1`: halving of growth (GI50 at 72 h) required 32 µM.
